In ChEMBL document CHEMBL1140331, “Iterative approach to the discovery of novel degarelix analogues: substitutions at positions 3, 7, and 8. Part II” (J Med Chem, 2005) one finds IC50 data, which are given here for one molecule.

In the assay the target is T1, Gonadotropin-releasing hormone receptor (Homo sapiens, UniProt P30968).
T1 sequence (P30968 whole entry): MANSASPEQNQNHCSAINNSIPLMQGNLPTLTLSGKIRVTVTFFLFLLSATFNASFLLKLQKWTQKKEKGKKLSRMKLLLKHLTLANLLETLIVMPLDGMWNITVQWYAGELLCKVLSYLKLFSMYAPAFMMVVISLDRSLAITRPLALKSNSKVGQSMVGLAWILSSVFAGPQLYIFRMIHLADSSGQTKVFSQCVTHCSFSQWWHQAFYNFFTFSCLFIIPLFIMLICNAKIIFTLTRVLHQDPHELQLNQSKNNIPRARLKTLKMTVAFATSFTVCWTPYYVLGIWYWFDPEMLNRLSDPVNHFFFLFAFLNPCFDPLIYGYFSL
Kind of assay: Antagonism of GnRH response in HEK293 cells expressing human GnRH receptor. In kind it is functional, cell-based. The gist of the method:
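HEK293 cells stably carrying cloned human GnRH receptor and luciferase reporter under LH α-subunit promoter; cultured in phenol red-free DMEM, 10% FBS, G418 0.4 mg/mL; plated 5×10^4 cells/well, overnight 37 °C. Compound (11 half-log concentrations, duplicate, 1% DMSO) preincubated 10 min, then GnRH 1 nM final, ≥5 h; luminescence read; % of control cps (blank-subtracted) gives IC50.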

pIC50: −log10 of the molar value.

For orientation: pIC50 means the negative decadic logarithm of the IC50, by convention in mol/L. A higher pIC50 goes with a small IC50. Molecule `CC(=O)N[C@H](Cc1ccc2ccccc2c1)C(=O)N[C@H](Cc1ccc(Cl)cc1)C(=O)N[C@H](Cc1cccnc1)C(=O)N[C@@H](CO)C(=O)N[C@@H](Cc1ccc(NC(=O)[C@@H]2CC(=O)NC(=O)N2)cc1)C(=O)N[C@H](Cc1ccc(NC(N)=O)cc1)C(=O)N[C@@H](CC(N)=O)C(=O)N[C@@H](CCCCNC(C)C)C(=O)N1CCC[C@H]1C(=O)N[C@H](C)C(N)=O` had a pIC50 of 8.04.
